# Measurements: ChEMBL document CHEMBL4765345, “Design, synthesis, and biological evaluation of dual targeting inhibitors of histone deacetylase 6/8 and bromodomain BRPF1” (Eur J Med Chem, 2020)
# Key:
# THP-1 = assay: Antiproliferative activity against human THP-1 assessed as reduction in cell growth at 100 uM by CellTiter-non radioactive cell proliferation assay; format: functional
# Histone deacetylase 1 = Histone deacetylase 1 (Homo sapiens, UniProt Q13547); assay: Inhibition of recombinant human HDAC1 at 10 uM using Z-(Ac)Lys-AMC as substrate after 90 mins by fluorescence based micro plate assay
# Summary of the method: (§1)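 Recombinant human HDAC1 or HDAC6 incubated 90 min at 37 °C with 10.5 μM ZMAL (Z-(Ac)Lys-AMC) and increasing inhibitor concentrations, using a homogeneous fluorescence assay. Fluorescence read at Ex 390/Em 460 nm.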
# [1] = molecular target: T1, Protein deacetylase HDAC6 (Homo sapiens) (UniProt Q9UBN7); assay: Inhibition of recombinant human HDAC6 at 1 uM using Z-(Ac)Lys-AMC as substrate after 90 mins by fluorescence based micro plate assay; summary of the method: as §1
# T1 sequence (whole entry): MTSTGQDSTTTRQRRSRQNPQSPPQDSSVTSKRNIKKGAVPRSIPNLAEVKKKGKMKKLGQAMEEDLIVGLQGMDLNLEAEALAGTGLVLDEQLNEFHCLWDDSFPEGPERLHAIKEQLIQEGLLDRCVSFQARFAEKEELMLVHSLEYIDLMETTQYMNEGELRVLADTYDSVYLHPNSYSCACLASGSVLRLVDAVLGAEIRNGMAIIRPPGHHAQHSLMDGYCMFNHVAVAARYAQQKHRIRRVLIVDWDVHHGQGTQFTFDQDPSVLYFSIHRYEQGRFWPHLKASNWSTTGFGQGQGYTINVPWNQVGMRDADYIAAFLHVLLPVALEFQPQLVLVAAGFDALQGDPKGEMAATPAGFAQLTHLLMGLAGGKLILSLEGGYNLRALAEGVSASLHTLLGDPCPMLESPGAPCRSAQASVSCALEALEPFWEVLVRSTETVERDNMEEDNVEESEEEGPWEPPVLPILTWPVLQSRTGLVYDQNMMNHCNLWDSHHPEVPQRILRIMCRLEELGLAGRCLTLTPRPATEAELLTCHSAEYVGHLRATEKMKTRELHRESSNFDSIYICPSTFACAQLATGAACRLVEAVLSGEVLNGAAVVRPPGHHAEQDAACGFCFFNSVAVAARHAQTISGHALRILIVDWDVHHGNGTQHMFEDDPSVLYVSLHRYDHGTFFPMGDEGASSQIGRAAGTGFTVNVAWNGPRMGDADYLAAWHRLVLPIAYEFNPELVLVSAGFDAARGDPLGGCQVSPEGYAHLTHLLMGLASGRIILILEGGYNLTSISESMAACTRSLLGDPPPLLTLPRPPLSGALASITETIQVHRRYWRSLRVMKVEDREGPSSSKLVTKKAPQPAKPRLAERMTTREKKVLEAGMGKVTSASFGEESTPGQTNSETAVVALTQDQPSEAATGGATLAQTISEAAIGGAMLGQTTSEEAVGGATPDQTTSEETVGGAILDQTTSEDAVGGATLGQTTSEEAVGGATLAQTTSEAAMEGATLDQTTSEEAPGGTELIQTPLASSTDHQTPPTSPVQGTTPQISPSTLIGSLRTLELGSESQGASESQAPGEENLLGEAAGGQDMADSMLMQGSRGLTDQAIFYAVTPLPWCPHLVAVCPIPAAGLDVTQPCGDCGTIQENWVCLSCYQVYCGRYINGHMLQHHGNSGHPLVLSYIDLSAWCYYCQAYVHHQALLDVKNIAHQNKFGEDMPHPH
# HL-60 [2] = assay: Antiproliferative activity against human HL60 assessed as reduction in cell growth at 100 uM by CellTiter-non radioactive cell proliferation assay; format: functional
# [3] = molecular target: T1, Protein deacetylase HDAC6 (Homo sapiens); assay: Inhibition of recombinant human HDAC6 at 10 uM using Z-(Ac)Lys-AMC as substrate after 90 mins by fluorescence based micro plate assay; summary of the method: as §1
# HL-60 [4] = assay: Antiproliferative activity against human HL60 assessed as reduction in cell growth at 4 uM by CellTiter-non radioactive cell proliferation assay; format: functional
# Summary of the method: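 HL60 cells plated at 5000 per well and given inhibitor or DMSO vehicle immediately. Compounds diluted from 200x DMSO stocks; three replicates per concentration. Growth read by CellTiter 96 Aqueous (MTS) assay. GI50 is the concentration cutting metabolically active cells by 50% versus DMSO control, taken from absorbance against log concentration.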
# Peregrin = molecular target: T2, Peregrin (Homo sapiens, UniProt P55201); assay: Binding affinity to BRPF1 (unknown origin) by Isothermal titration calorimetry; details: read-out: Kd
# T2 sequence (P55201 whole entry): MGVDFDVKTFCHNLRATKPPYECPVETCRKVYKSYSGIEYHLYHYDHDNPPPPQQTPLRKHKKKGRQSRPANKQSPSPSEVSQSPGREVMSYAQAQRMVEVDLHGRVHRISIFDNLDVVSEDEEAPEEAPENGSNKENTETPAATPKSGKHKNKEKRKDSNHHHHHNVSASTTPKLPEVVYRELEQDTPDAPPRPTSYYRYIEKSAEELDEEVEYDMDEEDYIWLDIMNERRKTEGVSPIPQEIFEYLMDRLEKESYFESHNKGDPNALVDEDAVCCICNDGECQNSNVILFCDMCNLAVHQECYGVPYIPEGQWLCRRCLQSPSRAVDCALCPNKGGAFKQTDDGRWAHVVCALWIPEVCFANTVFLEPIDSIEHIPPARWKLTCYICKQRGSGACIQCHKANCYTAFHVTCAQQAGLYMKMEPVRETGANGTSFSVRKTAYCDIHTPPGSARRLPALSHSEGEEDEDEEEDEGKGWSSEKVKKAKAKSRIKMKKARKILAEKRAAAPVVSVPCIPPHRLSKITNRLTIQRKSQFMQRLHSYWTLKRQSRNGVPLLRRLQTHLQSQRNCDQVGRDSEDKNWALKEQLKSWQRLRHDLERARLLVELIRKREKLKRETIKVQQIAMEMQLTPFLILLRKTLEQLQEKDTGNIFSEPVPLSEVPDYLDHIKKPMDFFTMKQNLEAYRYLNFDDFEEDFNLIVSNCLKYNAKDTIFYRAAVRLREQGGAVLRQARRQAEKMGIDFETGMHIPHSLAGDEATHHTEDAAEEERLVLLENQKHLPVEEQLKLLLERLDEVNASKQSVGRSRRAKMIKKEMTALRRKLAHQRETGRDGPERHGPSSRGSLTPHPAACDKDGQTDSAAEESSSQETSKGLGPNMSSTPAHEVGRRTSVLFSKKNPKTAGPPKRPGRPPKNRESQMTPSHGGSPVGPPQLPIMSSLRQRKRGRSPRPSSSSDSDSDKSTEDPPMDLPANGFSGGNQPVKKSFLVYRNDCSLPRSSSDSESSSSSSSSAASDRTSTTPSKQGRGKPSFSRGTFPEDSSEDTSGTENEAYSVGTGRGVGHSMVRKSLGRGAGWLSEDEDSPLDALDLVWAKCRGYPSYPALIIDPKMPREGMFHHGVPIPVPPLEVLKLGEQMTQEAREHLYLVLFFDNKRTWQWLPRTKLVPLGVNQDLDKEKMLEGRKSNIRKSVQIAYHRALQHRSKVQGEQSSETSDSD
# Summary of the method: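 Isothermal titration calorimetry with recombinant BRPF1 (200–400 μM) in the injection syringe titrated into ligand (20–40 μM) in the sample cell. Kd was fitted from the titrations and reported with its P99 interval.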
# Chain of Histone deacetylase 1 (Q13547 whole entry): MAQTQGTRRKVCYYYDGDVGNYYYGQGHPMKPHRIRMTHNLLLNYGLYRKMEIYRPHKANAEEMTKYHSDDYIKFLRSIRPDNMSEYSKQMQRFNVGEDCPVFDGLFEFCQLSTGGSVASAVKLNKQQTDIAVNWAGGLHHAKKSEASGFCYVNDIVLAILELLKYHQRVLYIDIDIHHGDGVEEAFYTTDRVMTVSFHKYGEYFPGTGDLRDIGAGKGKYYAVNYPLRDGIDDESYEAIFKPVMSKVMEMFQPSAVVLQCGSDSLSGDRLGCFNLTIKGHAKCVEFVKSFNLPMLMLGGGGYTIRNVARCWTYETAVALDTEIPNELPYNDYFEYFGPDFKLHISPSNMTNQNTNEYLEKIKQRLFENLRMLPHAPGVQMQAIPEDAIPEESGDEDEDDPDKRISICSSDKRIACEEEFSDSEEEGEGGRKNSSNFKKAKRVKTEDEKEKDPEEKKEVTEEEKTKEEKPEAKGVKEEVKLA
compound,measurement,setting,value
COc1ccc(C(=O)NO)cc1S(=O)(=O)Nc1ccc2c(c1)cc(C)c(=O)n2C,inhibition at 100 µM,THP-1,43%
same,inhibition,Histone deacetylase 1,38%
same,inhibition,[1],21%
same,inhibition at 100 µM,HL-60 [2],39%
same,inhibition,[3],64%
same,inhibition at 4 µM,HL-60 [4],25%
same,Kd,Peregrin,67 nM
